The values that follow come from ChEMBL document CHEMBL4373711, “Development of 3,5-Dinitrophenyl-Containing 1,2,4-Triazoles and Their Trifluoromethyl Analogues as Highly Efficient Antitubercular Agents Inhibiting Decaprenylphosphoryl-β-d-ribofuranose 2'-Oxidase” (J Med Chem, 2019).

Values after ≈ are worked out from the molar mass of the structure shown.

Experiment [1] has as its system Mycobacterium tuberculosis. Nature of the experiment: Antimycobacterial activity against multi-drug resistant Mycobacterium tuberculosis Praha 1 after 14 days. Format: functional. The settings on record: Praha 1, 336 h. The method in brief:
(§1)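 M. tuberculosis strains (H37Rv and clinical MDR/XDR isolates) tested by microdilution in Šula's semisynthetic medium. Compounds were dissolved in DMSO and tested at 32 to 0.03 µM in twofold steps. Inoculum was a 1.0 McFarland suspension diluted 10-3. Plates were incubated at 37 °C and read at 14 and 21 days.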

The test system of experiment [2] is Mycobacterium tuberculosis. Put plainly: Antimycobacterial activity against multi-drug resistant Mycobacterium tuberculosis Praha 1 after 21 days. The experiment is classed as functional. The settings on record: Praha 1, 504 h. The method in brief:
as §1

The test system of experiment [3] is Mycobacterium tuberculosis. Put plainly: microbe, parasite or virus in culture. To be noted: 234/2005, 336 h.
The test system of experiment [4] is Mycobacterium tuberculosis. Nature of the experiment: Antimycobacterial activity against multi-drug resistant Mycobacterium tuberculosis 9449/2007 after 21 days. Format: functional. The settings on record: 9449/2007, 504 h. In short, it runs like this:
as §1

The subject of experiment [5] is Mycobacterium tuberculosis. Put plainly: Antimycobacterial activity against multi-drug resistant Mycobacterium tuberculosis Praha 4 after 21 days. To be noted: Praha 4, 504 h. Format: functional. In short, it runs like this:
as §1

Experiment [6] concerns Mycobacterium tuberculosis. Put plainly: Antimycobacterial activity against multi-drug resistant Mycobacterium tuberculosis Praha 4 after 14 days. To be noted: Praha 4, 336 h.
In experiment [7] the test system is Mycobacterium tuberculosis. Put plainly: Antimycobacterial activity against multi-drug resistant Mycobacterium tuberculosis 234/2005 after 21 days. The experiment is classed as functional. The settings on record: 234/2005, 504 h. In short, it runs like this: as §1
Experiment [8] concerns Mycobacterium tuberculosis. Put plainly: Antimycobacterial activity against multi-drug resistant Mycobacterium tuberculosis 7357/1998 after 21 days. Format: functional. To be noted: 7357/1998, 504 h. The method in brief: as §1
Experiment [9] deals with Mycobacterium tuberculosis. Nature of the experiment: Antimycobacterial activity against multi-drug resistant Mycobacterium tuberculosis 8666/2010 after 21 days. The settings on record: 8666/2010, 504 h. The experiment is classed as functional. The method in brief:
as §1

Experiment [10] concerns Mycobacterium tuberculosis. Put plainly: Antimycobacterial activity against multi-drug resistant Mycobacterium tuberculosis 8666/2010 after 14 days. Format: functional. The settings on record: 8666/2010, 336 h. The method in brief:
as §1

Experiment [11] relates to Mycobacterium tuberculosis. Put plainly: Antimycobacterial activity against multi-drug resistant Mycobacterium tuberculosis 7357/1998 after 14 days. The settings on record: 7357/1998, 336 h. The experiment is classed as functional. The method in brief:
as §1

Experiment [12] concerns Mycobacterium tuberculosis. Put plainly: Antimycobacterial activity against multi-drug resistant Mycobacterium tuberculosis 9449/2007 after 14 days. The experiment is classed as functional. The settings on record: 9449/2007, 336 h. In short, it runs like this: as §1

For `Cn1c(SCc2ccccc2)nnc1-c1cc([N+](=O)[O-])cc([N+](=O)[O-])c1`, the MIC99 in [1], in experiment [2], in [3], in [4], in experiment [5] and in experiment [6] was 0.03 µM (≈ 0.0111 µg/mL) each time. The MIC99 in [7], in [8], in experiment [9], in [10], in experiment [11] and in experiment [12] was 0.03 µM (≈ 0.0111 µg/mL) each time.
In the case of `COc1ccc(CSc2nnc(-c3cc([N+](=O)[O-])cc([N+](=O)[O-])c3)n2Cc2ccccc2)cc1`, the MIC99 in [1], in [2], in [3], in experiment [4], in experiment [5] and in experiment [6] was 0.03 µM (≈ 0.0143 µg/mL) throughout. Also, the MIC99 in experiment [7], in experiment [8], in [9], in [10], in [11] and in [12] was 0.03 µM (≈ 0.0143 µg/mL) each time.
With `CCn1c(SCc2ccccc2)nnc1-c1cc([N+](=O)[O-])cc([N+](=O)[O-])c1`, the MIC99 in experiment [1], in experiment [2], in experiment [3], in [4], in experiment [5] and in experiment [6] was 0.03 µM (≈ 0.0116 µg/mL) each time. For the same molecule, the MIC99 in experiment [7], in experiment [8], in experiment [9], in experiment [10], in experiment [11] and in experiment [12] was 0.03 µM (≈ 0.0116 µg/mL) each time.
As to `CCCCCCn1c(SCc2cc([N+](=O)[O-])cc([N+](=O)[O-])c2)nnc1-c1ccccc1`, the MIC99 was 1 µM (≈ 0.442 µg/mL) in experiment [1]; 2 µM (≈ 0.883 µg/mL) in [2]; 2 µM (≈ 0.883 µg/mL) in experiment [3]; 1 µM (≈ 0.442 µg/mL) in experiment [4]; 4 µM (≈ 1.77 µg/mL) in [5]; 2 µM (≈ 0.883 µg/mL) in experiment [6]. The MIC99 was determined as 2 µM (≈ 0.883 µg/mL) in experiment [7]; 1 µM (≈ 0.442 µg/mL) in experiment [8]; 2 µM (≈ 0.883 µg/mL) in experiment [9]; 1 µM (≈ 0.442 µg/mL) in experiment [10]; 2 µM (≈ 0.883 µg/mL) in experiment [11]; 2 µM (≈ 0.883 µg/mL) in [12].
